Experimental data from different studies.
pIC50: −log10 of the molar value.
Cell line: HepG2
Observed: cell growth or viability

SMILES | assay | setting | quantity | result
Clc1ccc(-c2nc3ccccc3[nH]2)cc1Cl | MTT | 48 h | pIC50 | 5.13
CCOC(=O)c1ccc(N2C(N)=C(C#N)C3(C(=O)Nc4ccccc43)C(C#N)=C2O)cc1 (stereo not drawn) | MTT | 100 µM, 24 h | viability | 10.7%
COc1ccc(NCC(=O)Nc2c(C#N)sc(Nc3ccccc3)c2C(=O)Nc2ccc(OC)cc2)cc1 | SRB | 1 nM, 48 h | viability | 97.2%
CCOC(=O)c1ccc(-n2c(-c3ccc(C)cc3)cc(-c3ccc(O)cc3)c(C#N)c2=O)cc1 | MTT | 6.25 µM, 24 h | viability | 67.9%
Cc1ccc2nc(-c3ccc(Cl)cc3)n(Cc3ccccc3)c2c1 | MTT |  | pIC50 | 5.49
COc1ccc(NC(=O)c2c(Nc3ccccc3)sc(C(=O)NN=Cc3ccc(OC)c(O)c3)c2NC(C)=O)cc1 | SRB | 100 µM, 48 h | viability | 22.4%
CC(=O)Nc1cccc(-n2c(=O)n(C3CC3)c(=O)c3c(Nc4ccc(I)cc4F)n(C)c(=O)c(C)c32)c1 | resazurin | 6.25 nM, 72 h | viability | 68%
COc1ccc(NC(=O)c2c(Nc3ccccc3)sc(C#N)c2NC(=O)CNc2ccccc2Cl)cc1 | SRB | 1 nM, 48 h | viability | 101%
CCOC(=O)c1ccc(-n2c(N)c(C#N)c(CC#N)c(C#N)c2=O)cc1 | MTT | 6.25 µM, 24 h | viability | 71.8%
